Data on ten compounds can be found in ChEMBL document CHEMBL2010650, “Synthetic N-alkylated iminosugars as new potential immunosuppressive agents” (ACS Med Chem Lett, 2011).

The term inhibition denotes how much of the control response was suppressed. For orientation: LD50 means the dose at which mortality reaches 50%.

Active and inactive are the calls of the source. No cut-off for these calls is given here.

The species entered for series [1] is Mus musculus. The series is described as follows: Toxicity in C57BL/6 mouse transplanted with trunk skin of BALB/c mouse assessed as mortality. To be noted: in vivo. The class given is organism-based.
The subject of series [2] is Th1. The series is described as follows: Immunosuppressive activity in Th1 cells assessed as reduction of IFNgamma production. The class given is functional, cell-based.
For series [3], the system named is Th2. The series is described as follows: Immunosuppressive activity in Th2 cells assessed as reduction of IL-4 production. Format: functional, cell-based.
Series [4] can be described thus: Immunosuppressive activity in BALB/c mouse splenocytes assessed as inhibition of concanavalin-A-induced cell proliferation at 30 uM after 48 hrs by MTT assay. The class given is functional. To be noted: Splenocyte. An outline of the steps: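 Mouse splenocytes stimulated with Con A at 2.5 μg/mL, incubated with compound at 37 °C, 5% CO₂ for 48 h. Proliferation read by MTT assay. Con A-treated cells serve as control, CsA (1 μM) as positive control. Inhibition is expressed relative to control, as means ± SEM.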

The subject of series [5] is Splenocyte. The series is described as follows: Immunosuppressive activity in BALB/c mouse splenocytes assessed as reduction in concanavalin-A-induced IL4 production at 30 uM after 48 hrs by ELISA. Format: functional. On the set-up: scale not given: the % may be the effect or the level left. In outline: (§1)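 Splenocytes induced with 2.5 μg/mL Con A, co-incubated with compound 48 h at 37 °C, 5% CO₂. Culture supernatant assayed for IFN-γ or IL-4 by mouse ELISA kit. Reduction is relative to Con A-only control, with CsA 1 μM as positive control.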

Series [6] relates to Splenocyte. The series is described as follows: Immunosuppressive activity in BALB/c mouse splenocytes assessed as reduction in concanavalin-A-induced IFN-gamma production at 30 uM after 48 hrs by ELISA. Format: functional. On the set-up: scale not given: the % may be the effect or the level left. In outline: as §1
For series [7], the system named is Mus musculus. The series is described as follows: Immunosuppressive activity in C57BL/6 mouse transplanted with trunk skin of BALB/c mouse assessed as increase of allograft mean survival time at 50 umol/kg, sc (reference value: 11.25 +/- 1.83 days). The class given is functional.
Series [8] concerns Splenocyte. The series is described as follows: Immunosuppressive activity in BALB/c mouse splenocytes assessed as reduction in concanavalin-A-induced IL4 production at 1 uM after 48 hrs by ELISA. The class given is functional. More on the design: scale not given: the % may be the effect or the level left. In outline: as §1
(In general: An ELISA detects its analyte on a solid surface through an enzyme-linked reagent.)

Series [9] deals with Splenocyte. The experiment in a line: Immunosuppressive activity in BALB/c mouse splenocytes assessed as reduction in concanavalin-A-induced IFN-gamma production at 1 uM after 48 hrs by ELISA. Format: functional. More on the design: scale not given: the % may be the effect or the level left. In outline: as §1
Series [10] is described as follows: Toxicity in subcutaneously dosed C57BL/6 mouse transplanted with trunk skin of BALB/c mouse. The class given is organism-based. To be noted: in vivo, sc.

In the case of `CCCCCCCCCCN1C[C@@H](O)[C@H](O)[C@@H](O)C1`, the Activity result in series [1] is listed as “Non-toxic”; in series [5], 60.9%; in series [6], 89.1%. The outcome in series [2] and in [3] was Active. Moreover, in series [4], the inhibition at 30 µM stood at 45.9%. In [7], the MST is 14.71 days.

`CCCCCCCCCCN1C[C@H](O)[C@H](O)C1=O`: in series [4], the inhibition at 30 µM is below 40%.

For the compound `CCCCCCCCCCN1C[C@H](O)[C@@H](O)[C@H](O)C1=O`, the inhibition at 30 µM in series [4] was below 40%.

Take `C/C=C/C[C@@H](C)[C@@H](O)[C@H]1C(=O)N[C@@H](CC)C(=O)N(C)CC(=O)N(C)[C@@H](CC(C)C)C(=O)N[C@@H](C(C)C)C(=O)N(C)[C@@H](CC(C)C)C(=O)N[C@@H](C)C(=O)N[C@H](C)C(=O)N(C)[C@@H](CC(C)C)C(=O)N(C)[C@@H](CC(C)C)C(=O)N(C)[C@@H](C(C)C)C(=O)N1C` [CYCLOSPORINE]: the values for the Activity in series [8] and in [9] were 96.8% and 97.1%, respectively.

With `CCCCCCCCCCN1C[C@@H](O)C(O)[C@H](O)C1`, the Activity result was “Non-toxic” in series [1], 85.6% in [5] and 75% in [6]. The outcome in series [2] and in series [3] was Active. Also, the inhibition at 30 µM in series [4] turned out to be 59%. Moreover, in series [7], the MST turned out to be 15.2 days.

Take `CCCCCCCCCCN1C[C@H](O)[C@@H](O)[C@@H](O)C1=O`: the inhibition at 30 µM in [4] is below 40%.

In the case of `CCCCCCCCCCN1C[C@H](O)C(O)[C@@H](O)C1`, the Activity entry in series [1] is recorded as “Non-toxic”; in [5], 95.7%; in [6] it was 78.1%. Further, the result in series [2] and in series [3] was Active. Besides, the inhibition at 30 µM in [4] turned out to be 57.2%. Moreover, the MST in [7] was 14.14 days.

With `CCCCCCCCCCN1C[C@@H](O)[C@@H](O)[C@H](O)C1=O`, in series [4], the inhibition at 30 µM is below 40%.

Regarding `CCCCCCCCCCN1C[C@@H](O)[C@@H](O)C1`, the LD50 in series [10] is 392 mg/kg. Further, the Activity entry is recorded as “Non-toxic” in series [1], 88.6% in [5] and 94.7% in series [6]. In addition, the result in series [2] and in series [3] was Active. Besides, the inhibition at 30 µM in [4] was found to be 61%. Besides, in [7], the MST worked out at 15.6 days.

For `CCCCCCCCN1C[C@@H](O)[C@H](O)[C@@H](O)C1`, the outcome in series [2] was Active. In [4], the inhibition at 30 µM was 27.1%. In addition, the Activity is given as 8.7% in series [5] and 40.3% in series [6].
